In paper PMC12059366 (Biomolecules & Therapeutics, 2025):

How the values were obtained:
complementary DNAs = assay: Melting temperature; type: binding; settings: 2 μM PNA-DNA duplex, 10 mM sodium phosphate pH 7.0, 0.1 M NaCl; absorbance at 260 nm, 25°C to 90°C at 1.0°C per minute
IDO1 = IDO1 gene expression by q-RT-PCR in IFNγ-treated human keratinocytes; type: cell-based; settings: compound 24 h before IFNγ, n=3
Summary of the method: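 Primary neonatal foreskin human keratinocytes in supplemented KBM Gold medium were pretreated with test PNA for 24 h, then given recombinant human IFNγ in KBM Gold basal medium. The control was scrambled PNA at 0.1 μM. RNA was extracted with TRIzol and RNeasy, then reverse-transcribed. IDO1 was measured by TaqMan q-RT-PCR against RPL13A using the Pfaffl method. Results are mean ± SD, n=3, t-test.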

PGE2 = PGE2 level by ELISA in supernatants of IFNγ-treated human keratinocytes; type: cell-based; settings: concentration-dependent, n=3
IL-8 = IL-8 level by ELISA in supernatants of IFNγ-treated human keratinocytes; type: cell-based; settings: concentration-dependent, n=3
IDO1 pre-mRNA = assay: IDO1 gene expression by q-RT-PCR in human keratinocytes; type: cell-based; settings: non-cytotoxic concentrations (Fig. 2B, 2C), n=3
IL-6 = IL-6 level by ELISA in supernatants of IFNγ-treated human keratinocytes; type: cell-based; settings: concentration-dependent, n=3

## CG*^2TA*C*TTTGA*TTG*^2 [Compound 4]
Complementary DNAs
  Tm (binding affinity to complementary DNA): 72.07 °C

## Compound 2: modified PNA oligomer with cationic lipid-bearing nucleobases targeting IDO1 pre-mRNA (CTCCAAACCTTACG; PNA; cationic lipid-bearing nucleobases)
IDO1
  IDO1 expression: significantly inhibits IDO1 expression
PGE2
  PGE2 level in cell culture supernatant: effectively reduced
IL-8
  IL-8 level in cell culture supernatant: effectively reduced
Complementary DNAs
  Tm (binding affinity to complementary DNA): 82.07 °C
IDO1 pre-mRNA
  IDO1 gene expression, concentration-dependent analysis: significant inhibitory effect
IL-6
  IL-6 level in cell culture supernatant: effectively reduced
